37 sequences from the array DNA melting data of Ke et al. (doi:10.1101/2024.01.08.574731) can be followed below.

The nature of data set [1]: folding enthalpy; higher = less favourable; fluorescence melt of hairpins on a sequencing array, two-state fit. The following applies: sodium 0.088 M. In a few lines: (§1)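 In 50 mM Na-HEPES pH 8.0 containing 25 mM NaCl, hairpins from the library on a sequenced MiSeq flow cell were imaged for Cy3 fluorescence at 2.5 °C steps up to 60 °C, with Cy3 and quencher oligos annealed. After normalisation to pre-quench Cy3 and to control constructs, two-state fits with bootstrapping gave melting temperature and folding enthalpy. Four replicates were combined by inverse-variance weighting, and fitted temperatures were shifted up by 9.35 °C to match UV melts.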

The nature of data set [2]: melting temperature; fluorescence melt of hairpins on a sequencing array, two-state fit, raised by 9.35 °C to match UV melts. The following applies: sodium 0.088 M. In a few lines:
as §1

GCCTAGAAATAGGC (((((....))))): the folding enthalpy in data set [1] was -29.2 kcal/mol. In addition, the Tm in data set [2] was determined as 49.8 °C.
Consider GCCTAGACGAAAGTCGGC (((..(((....)))))), for which, in data set [1], the folding enthalpy is -21.6 kcal/mol. Also, the Tm in data set [2] is 53.3 °C.
For GCCTAGCGAAAGCCCGGC (((..((....))..))) the same measures were -17.4 kcal/mol and 42.7 °C.
Take GCCTAGGGAAACCTAAGC ((.((((....)))).)): the folding enthalpy in data set [1] was -14.7 kcal/mol. The Tm in data set [2] was 31.6 °C.
In the case of GCCTAGGGAAACCTAGAC (.(((((....))))).), the folding enthalpy in data set [1] was -19.6 kcal/mol. Further, in data set [2], the Tm was determined as 35.4 °C.
For GCCTATCGAAAGATGGGC (((.(((....))).))) the same measures were -34.6 kcal/mol and 60.1 °C.
For GCCTATGAAAATAGGC ((((((....)))))) the same measures were -34 kcal/mol and 58.9 °C.
For GCCTATGGAAACATAGGC (((((((....))))))) the same measures were -33.8 kcal/mol and 66 °C.
Take GCCTCACCGAAAGGTGGC (((..(((....)))))): in data set [1], the folding enthalpy is -8.02 kcal/mol. Also, the Tm in data set [2] is 48.9 °C.
For GCCTCAGCGAAAGCTGGC (((..(((....)))))) the same measures were -8.88 kcal/mol and 50.9 °C.
The corresponding values for GCCTCAGGAAACCAAGGC ((((..(....)..)))) are -28.6 kcal/mol and 33.2 °C.
The corresponding values for GCCTCAGGAAACCGAGGC (((((.(....).))))) are -45.1 kcal/mol and 53.5 °C.
As for GCCTCCCCGAAAGGGGGC (((..(((....)))))), the folding enthalpy in data set [1] was -9.45 kcal/mol. Moreover, the Tm in data set [2] was found to be 52.5 °C.
On to GCCTCCCGAAAGGGCGGC (((.(((....))).))), for which, in data set [1], the folding enthalpy was -34.4 kcal/mol. For the same sequence, in data set [2], the Tm was found to be 61.3 °C.
The corresponding values for GCCTCCGAAAGGAAGGC ((((((....))).))) are -31.9 kcal/mol and 62 °C.
Consider GCCTCCGAAAGGACGGC ((((((....))).))), for which the folding enthalpy in data set [1] is -30.9 kcal/mol. Further, the Tm in data set [2] amounted to 56.5 °C.
The corresponding values for GCCTCCGAAAGGAGAGGC ((((((....)))..))) are -20.4 kcal/mol and 54.8 °C.
On to GCCTCCGAAAGGATGGGC ((((((....)))..))), for which, in data set [1], the folding enthalpy is -41.9 kcal/mol. Also, the Tm in data set [2] was 50 °C.
For GCCTCCGAAAGGATTGGC ((((((....)))..))) the same measures were -19.7 kcal/mol and 47.4 °C.
The corresponding values for GCCTCCGGAAACGGAGAC (.(((((....))))).) are -15.8 kcal/mol and 47 °C.
For GCCTCGCCGAAAGGCGGC (((..(((....)))))) the same measures were -5.04 kcal/mol and 55.4 °C.
Take GCCTCGCGAAAGCAAAGC ((.(.((....)).).)): in data set [1], the folding enthalpy is -9.86 kcal/mol. The Tm in data set [2] was determined as 28.4 °C.
In the case of GCCTCGCGAAAGCCAGGC ((((.((....)).)))), the folding enthalpy in data set [1] is -23.5 kcal/mol. In addition, the Tm in data set [2] amounted to 58.2 °C.
The corresponding values for GCCTCGCGAAAGCCTGGC (((..((....))..))) are -22.9 kcal/mol and 46.5 °C.
Turning to GCCTCGCGAAAGCGCCGC ((..(((....)))..)), in data set [1], the folding enthalpy is -14.3 kcal/mol. Moreover, in data set [2], the Tm worked out at 36.1 °C.
For GCCTCGCGAAAGCGTAGC ((..(((....)))..)) the same measures were -11.8 kcal/mol and 44 °C.
The corresponding values for GCCTCGCGAAAGCGTTGC ((..(((....)))..)) are -15.7 kcal/mol and 39.9 °C.
The corresponding values for GCCTCGGGAAACCGAGAC (.(((((....))))).) are -15.8 kcal/mol and 46.2 °C.
Turning to GCCTCTCCGAAAGGAGGC (((..(((....)))))), in data set [1], the folding enthalpy is -12.4 kcal/mol. Further, the Tm in data set [2] came out at 52.9 °C.
The corresponding values for GCCTCTCGAAAGAGGGC (((.(((....)))))) are -30.6 kcal/mol and 54.4 °C.
For the sequence GCCTCTCGAAAGAGGGGC (((.(((....))).))), the folding enthalpy in data set [1] was -34.1 kcal/mol. In addition, the Tm in data set [2] worked out at 63.2 °C.
Regarding GCCTGACCGAAAGGTGGC (((..(((....)))))), the folding enthalpy in data set [1] was -23.4 kcal/mol. Further, the Tm in data set [2] worked out at 51.2 °C.
The corresponding values for GCCTGACGAAAGTCCGGC (((.(((....))).))) are -41.4 kcal/mol and 56.7 °C.
In the case of GCCTGAGGAAACTCAGAC (.(((((....))))).), the folding enthalpy in data set [1] is -16.7 kcal/mol. For the same sequence, the Tm in data set [2] is 40.7 °C.
The corresponding values for GCCTGATCGAAAGATGGC (((..(((....)))))) are -25.2 kcal/mol and 41.9 °C.
Take GCCTGCCGAAAGGCCGGC (((.(((....))).))): in data set [1], the folding enthalpy is -22.4 kcal/mol. In data set [2], the Tm turned out to be 64.3 °C.
The corresponding values for GCCTGCGAAAGCACAGGC ((((((....)))..))) are -24 kcal/mol and 55.5 °C.
